The results in this text go back to ChEMBL document CHEMBL1221395, “Synthesis, anticancer activity and mitochondrial mediated apoptosis inducing ability of 2,5-diaryloxadiazole-pyrrolobenzodiazepine conjugates” (Bioorg Med Chem, 2010).

Data set [1] in a line: Cytotoxicity against human Gurav cells after 24 hrs by WST-1 assay. The format is functional. In general terms: Tetrazolium dyes change colour on reduction, which living cells bring about.
Another data set deals with HOP-62. In words: Cytotoxicity against human HOP62 cells after 24 hrs by WST-1 assay. Particulars: HOP-62, 24 h. The class given is functional.
Data set [2] relates to KB. In words: Cytotoxicity against human KB cells by SRB assay.
The subject of data set [3] is A2780. In words: Cytotoxicity against human A2780 cells by SRB assay. In general terms: In SRB staining, fixed cells bind dye roughly in proportion to their protein.
Data set [4] can be described thus: Cytotoxicity against human DWD cells after 24 hrs by SRB assay.
The next data set deals with MCF7. Put plainly: Cytotoxicity against human MCF7 cells by sulforhodamine B assay.
For a further data set, the system named is SiHa. Put plainly: Cytotoxicity against human SiHa cells after 24 hrs by SRB assay.
For another data set, the system named is COLO 205. Put plainly: Cytotoxicity against human COLO205 cells after 24 hrs by SRB assay. The following applies: COLO 205, 24 h.
In a further data set the test system is A549. In words: Cytotoxicity against human A549 cells after 24 hrs by WST-1 assay. The format is functional. Particulars: A549, 24 h.
Data set [5] concerns PC-3. Put plainly: Cytotoxicity against human PC3 cells after 24 hrs by WST-1 assay. The format is functional. Particulars: PC-3, 24 h.
Data set [6] has as its system A2780. Put plainly: Cytotoxicity against human A2780 cells after 24 hrs by WST-1 assay. The format is functional. Particulars: A2780, 24 h.
Data set [7] concerns KB. In words: Cytotoxicity against human KB cells after 24 hrs by WST-1 assay. The class given is functional.
Data set [8] is described as follows: Lipophilicity, log P of the compound. The format is physicochemical. The following applies: octanol/water.
The test system of data set [9] is A-375. In words: Cell cycle arrest in human A375 cells assessed as accumulation at S phase after 24 hrs by FACS flow cytometry. Further details: concentration or dose not given beside the values. Background: In flow cytometry, cells or beads pass a laser one at a time.
Data set [10] relates to A-375. In words: Cell cycle arrest in human A375 cells assessed as accumulation at G1 phase after 24 hrs by FACS flow cytometry. Further details: concentration or dose not given beside the values.
For data set [11], the system named is A-375. Put plainly: Cell cycle arrest in human A375 cells assessed as accumulation at G2/M phase after 24 hrs by FACS flow cytometry. Further details: concentration or dose not given beside the values.
The test system of data set [12] is A-375. Put plainly: Cell cycle arrest in human A375 cells assessed as accumulation at Sub-G1 phase after 24 hrs by FACS flow cytometry. Further details: concentration or dose not given beside the values.
A short description of data set [13]: Toxicity against SCID mouse. The format is organism-based. The following applies: in vivo.
The subject of data set [14] is A-375. In words: Antitumor activity against human A375 cells assessed as upregulation of p53 protein level at 4 uM after 24 hrs by Western blotting. The class given is functional, cell-based. In outline:
(§1)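 A375 cells treated at 4 µM for 24 h. Lysates cleared at 12,000 rpm for 10 min, and protein quantified by Bradford. 30 µg per lane run on 12% SDS-PAGE and transferred to PVDF. Blocked 2 h in TBST with 5% blocking powder. Primary antibody overnight at 4 °C, HRP secondary (1:2000) 1 h at room temperature. β-actin used as loading control; untreated cells as control.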

The test system of data set [15] is Mus musculus. Put plainly: Toxicity against SCID mouse assessed as mortality at 20 mg/kg, ip q4d on day 1, 5 and 9. The class given is organism-based. Further details: dose 20 mg/kg, route intraperitoneal. Particulars: in vivo. In outline: (§2)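 Male NOD-SCID mice carrying human prostate PC-3 xenografts were dosed at 20 mg/kg ip on days 1, 5 and 9 (q4d). Mortality and body weight were followed over days 1–31, alongside a control group and an adriamycin 5 mg/kg arm. Tumour weight was recorded over the same period.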

Data set [16] concerns Mus musculus. Put plainly: Toxicity against SCID mouse assessed as weight loss at 20 mg/kg, ip q4d on day 1, 5 and 9. The format is organism-based. Further details: dose 20 mg/kg, route intraperitoneal. The following applies: in vivo. In outline:
as §2

Data set [17] deals with PC-3. Put plainly: Antitumor activity against human PC3 cells xenografted in NOD-SCID mouse at 20 mg/kg, ip q4d on day 1, 5 and 9. The format is functional, organism-based. Also on record: dose 20 mg/kg. A digest of the protocol:
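Human prostate cancer PC-3 xenografts in male NOD-SCID mice. Dosed 20 mg/kg intraperitoneally on days 1, 5 and 9 (q4d). Tumour weight and body weight/survival followed over about 31 days. Adriamycin 5 mg/kg and untreated groups served as comparators.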

The test system of another data set is Calf thymus DNA. Put plainly: Binding affinity to calf thymus DNA assessed as change in melting temperature after 18 hrs. The class given is nucleic-acid assay. The following applies: Bos taurus. In outline:
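Thermal melting with duplex CT-DNA (100 µM in phosphate) and ligand (20 µM), added from methanol stock, [PBD]/[DNA] 1:5, in 10 mM sodium phosphate + 1 mM EDTA, pH 7.00; incubated at 37 °C for 18 h. A260 monitored while heating at 1 °C/min over 40–90 °C. Tm taken from d(A260)/dT maxima, corrected for methanol; ΔTm = Tm(DNA+ligand) − Tm(DNA alone); at least three determinations.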

The test system of data set [18] is A-375. Put plainly: Antitumor activity against human A375 cells assessed as upregulation of p21 protein level at 4 uM after 24 hrs by Western blotting. The class given is functional, cell-based. A digest of the protocol: as §1
In data set [19] the test system is A-375. In words: Antitumor activity against human A375 cells assessed as upregulation of pRb protein level at 4 uM after 24 hrs by Western blotting. The class given is functional, cell-based. In outline:
as §1

In data set [20] the test system is A-375. In words: Induction of apoptosis in human A375 cells assessed as increase in Bax protein level at 4 uM after 24 hrs by Western blotting. The format is functional, cell-based. In outline:
as §1

In data set [21] the test system is A-375. In words: Induction of apoptosis in human A375 cells assessed as increase in cytochrome C protein level at 4 uM after 24 hrs by Western blotting. The class given is functional, cell-based. In outline: as §1
The test system of data set [22] is A-375. In words: Induction of apoptosis in human A375 cells assessed as increase in PARP protein level at 4 uM after 24 hrs by Western blotting. The class given is functional, cell-based. In outline: as §1
For data set [23], the system named is A-375. Put plainly: Induction of apoptosis in human A375 cells assessed as increase in Caspase 3 activation at 4 uM after 24 hrs by fluorimetry. The format is functional, cell-based. A digest of the protocol: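 A375 cells exposed to 4 µM compound. Cell lysate incubated with DEVD-AFC substrate, with or without DEVD-CHO inhibitor, at 37 °C for 1 h in a fluorescent caspase-3 kit. Fluorescence read at excitation 400 nm, emission 505 nm.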

A short description of data set [24]: Cytotoxicity against human DWD cells by SRB assay.
The test system of another data set is ZR-75-1. Put plainly: Cytotoxicity against human ZR-75-1 cells by SRB assay.
Data set [25] relates to KB. In words: Cytotoxicity against human KB cells after 24 hrs by SRB assay.

Calls of active or inactive are those of the source. The rule behind the calls is not given here.

In general, GI50 refers to the concentration that inhibits growth by half. Regarding `COc1cccc2c1C(=O)c1c(O)c3c(c(O)c1C2=O)C[C@@](O)(C(=O)CO)C[C@@H]3O[C@H]1C[C@H](N)[C@H](O)[C@H](C)O1` [DOXORUBICIN], the GI50 in [1] came out at 170 nM; with HOP-62, 140 nM; in the data set with KB [2], 170 nM; in the data set on A2780 [3], 160 nM; in data set [4], 100 nM; in the data set with MCF7, 170 nM. Further, the results for the GI50 in the data set with SiHa and with COLO 205 were 170 nM and 140 nM, respectively.
A word on the logP: it is a log measure of how a compound divides between an organic and an aqueous phase. For the molecule `COc1cc2c(cc1O)N=C[C@@H]1CCCN1C2=O`, the GI50 in the data set with A549 was determined as 160 nM; in the data set on PC-3 [5], 200 nM; in data set [1] it was 160 nM; with HOP-62 it was 150 nM; with A2780 [6], 140 nM; in the data set with KB [7] it was 170 nM. In addition, the GI50 in the data set on MCF7 is 170 nM; with SiHa, 170 nM; with COLO 205, 110 nM. For the same molecule, the logP in data set [8] worked out at 0.88. Also, the Activity in the data set with A-375 [9] is reported as 8.02%; in the data set with A-375 [10], 73.66%; in the data set with A-375 [11] it was 2.98%; in the data set with A-375 [12], 15.33%.
The term ΔTm denotes the shift of the melting midpoint relative to a reference. Consider `COc1ccc(-c2nnc(-c3ccc(OC)c(OCCCCCOc4cc5c(cc4OC)C(=O)N4CCC[C@H]4C=N5)c3)o2)cc1OC`, for which, in [13], the MTD is below 50 mg/kg. The result in the data set on A-375 [14], in the data set on PC-3 [17], with A-375 [18], with A-375 [19], in the data set with A-375 [20] and with A-375 [21] was Active. Also, the outcome in the data set on A-375 [22] and in the data set with A-375 [23] was Active. Moreover, the GI50 (with A549; in the data set with PC-3 [5]; in [1]; with HOP-62; in the data set with KB [2]; in data set [24]) was below 100 nM in each case. Besides, the GI50 in the data set on A2780 [3], in the data set on ZR-75-1, in the data set on MCF7, in the data set on SiHa and in the data set with COLO 205 was below 100 nM each time. Besides, the Activity result in the data set with Mus musculus [15] was “Non-toxic”; in the data set on Mus musculus [16], “Non-toxic”; in the data set on A-375 [9] it was 2.68%; in the data set on A-375 [10] it was 59.66%; in the data set on A-375 [11] it was 0.99%; in the data set on A-375 [12], 36.66%. For the same molecule, the ΔTm in the data set with Calf thymus DNA was 5.8 °C. For the same molecule, the logP in [8] is 4.68.
Take `COc1ccc(-c2nnc(-c3ccc(C(F)(F)F)cc3)o2)cc1OCCCOc1cc2c(cc1OC)C(=O)N1CCC[C@H]1C=N2`: the result with A-375 [14], with A-375 [18], in the data set with A-375 [19], with A-375 [20], in the data set on A-375 [21] and in the data set with A-375 [22] was Active. Also, the outcome with A-375 [23] was Active. In addition, the GI50 in the data set on A549 is below 100 nM; in the data set with PC-3 [5], 140 nM; in data set [1] it was below 100 nM; with HOP-62, below 100 nM; in [24] it was 110 nM; in the data set on A2780 [3] it was below 100 nM. Also, the GI50 in the data set on ZR-75-1 is 110 nM; in the data set on KB [25] it was below 100 nM; in the data set with MCF7, 110 nM; in the data set on SiHa, below 100 nM; in the data set on COLO 205, below 100 nM. Moreover, the ΔTm in the data set with Calf thymus DNA was 4 °C. This molecule displayed a logP in [8] of 5.07. The Activity is 7.51% in the data set on A-375 [9], 72.28% in the data set on A-375 [10], 2.26% in the data set with A-375 [11] and 17.93% with A-375 [12].
